# Measurements reported in ChEMBL document CHEMBL1765069, “Decahydroquinoline amides as highly selective CB2 agonists: role of selectivity on in vivo efficacy in a rodent model of analgesia” (Bioorg Med Chem Lett, 2011).
# Legend:
# Cannabinoid receptor 2 [1] = biological target: T1, Cannabinoid receptor 2 (Homo sapiens, UniProt P34972); assay: Agonist activity at human CB2 receptor expressed in CHOK1 cells assessed as inhibition of forskolin-induced cAMP production treated 15 mins before forskolin challenge measured after 1 hr by HTRF assay; assay type: functional, cell-based, CHO-K1
# Procedure, shortened: (§1)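 CHO-K1 cells (1000 per well) expressing human or rat CB1 or CB2 were preincubated with compound for 15 min at room temperature. Forskolin was then added at its EC70 for 30 min at room temperature. cAMP was detected by HTRF (d2-cAMP plus anti-cAMP cryptate) after a final 1 h incubation at room temperature. Values are reported as IC50 with % Emax.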
# Cannabinoid receptor 1 [2] = biological target: T2, Cannabinoid receptor 1 (Homo sapiens, UniProt P21554); assay: Agonist activity at human CB1 receptor expressed in CHOK1 cells assessed as inhibition of forskolin-induced cAMP production treated 15 mins before forskolin challenge measured after 1 hr by HTRF assay relative to control; assay type: functional, cell-based; conditions: CHO-K1
# Procedure, shortened: (§2)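 CHO-K1 cells (1000 per well) expressing human or rat CB1 or CB2 were preincubated with compound at room temperature for 15 min. Forskolin at EC70 was then added for a further 30 min at room temperature. cAMP was read by HTRF (d2-cAMP plus anti-cAMP-cryptate, final 1 h at room temperature). IC50 and % Emax were reported.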
# Cannabinoid receptor 2 [3] = biological target: T1, Cannabinoid receptor 2; assay: Agonist activity at human CB2 receptor expressed in CHOK1 cells assessed as inhibition of forskolin-induced cAMP production treated 15 mins before forskolin challenge measured after 1 hr by HTRF assay relative to control; assay type: functional, cell-based; conditions: CHO-K1; procedure, shortened: as §2
# Cannabinoid receptor 1 [4] = biological target: T2, Cannabinoid receptor 1; assay: Agonist activity at human CB1 receptor expressed in CHOK1 cells assessed as inhibition of forskolin-induced cAMP production treated 15 mins before forskolin challenge measured after 1 hr by HTRF assay; assay type: functional, cell-based, CHO-K1; procedure, shortened: as §1
# Rattus norvegicus [5] = assay: Antiinflammatory activity in rat assessed as inhibition of complete Freund's adjuvant-induced paw withdrawal threshold at 10 mg/kg, sc after 60 mins (reference value: 4.8%); assay type: functional; conditions: 1 h, route subcutaneous
# Procedure, shortened: (§3)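 Rat complete Freund's adjuvant hyperalgesia model. Compound was given subcutaneously at 10, 30 or 100 mpk. Paw withdrawal threshold was read at the 60 min timepoint and expressed as % reversal.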
# Plasma = assay: Drug level in rat complete Freund's adjuvant-induced inflammation model plasma at 30 mg/kg, sc; assay type: ADME, organism-based; design: dose 30 mg/kg, route subcutaneous; conditions: in vivo, read-out: Drug uptake
# Procedure, shortened: (§4)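 In the rat CFA hyperalgesia experiments, after 30 mpk subcutaneous dosing, compound levels (nM) were measured in plasma, brain homogenate and cerebrospinal fluid.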
# Rattus norvegicus [6] = assay: Antiinflammatory activity in rat assessed as inhibition of complete Freund's adjuvant-induced paw withdrawal threshold at 30 mg/kg, sc after 60 mins (reference value: 4.8%); assay type: functional; conditions: 1 h, route subcutaneous; procedure, shortened: as §3
# Cannabinoid receptor 2 [7] = biological target: T3, Cannabinoid receptor 2 (Rattus norvegicus, UniProt Q9QZN9); assay: Agonist activity at rat CB2 receptor expressed in CHOK1 cells assessed as inhibition of forskolin-induced cAMP production treated 15 mins before forskolin challenge measured after 1 hr by HTRF assay; assay type: functional, cell-based, CHO-K1; procedure, shortened: as §1
# T3 sequence (Q9QZN9 whole entry): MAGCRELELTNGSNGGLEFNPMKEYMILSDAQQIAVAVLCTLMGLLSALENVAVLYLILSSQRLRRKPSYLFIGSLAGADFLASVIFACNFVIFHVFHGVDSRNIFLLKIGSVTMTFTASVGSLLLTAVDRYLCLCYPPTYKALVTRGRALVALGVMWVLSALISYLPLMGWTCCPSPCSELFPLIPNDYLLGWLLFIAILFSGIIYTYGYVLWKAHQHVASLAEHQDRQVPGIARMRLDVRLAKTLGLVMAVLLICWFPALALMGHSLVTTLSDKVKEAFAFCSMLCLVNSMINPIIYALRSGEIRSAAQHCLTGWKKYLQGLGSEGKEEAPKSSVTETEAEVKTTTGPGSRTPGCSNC
# Brain = assay: Drug level in rat complete Freund's adjuvant-induced inflammation model brain at 30 mg/kg, sc; assay type: ADME, organism-based; design: dose 30 mg/kg, route subcutaneous; conditions: in vivo, read-out: Drug uptake; procedure, shortened: as §4
# Cerebrospinal fluid = assay: Drug level in rat complete Freund's adjuvant-induced inflammation model cerebrospinal fluid at 30 mg/kg, sc; assay type: ADME, organism-based; design: dose 30 mg/kg, route subcutaneous; conditions: in vivo, read-out: Drug uptake; procedure, shortened: as §4
# Rattus norvegicus [8] = assay: Antiinflammatory activity in rat assessed as inhibition of complete Freund's adjuvant-induced paw withdrawal threshold at 100 mg/kg, sc after 60 mins (reference value: 4.8%); assay type: functional; conditions: 1 h, route subcutaneous; procedure, shortened: as §3
# Cannabinoid receptor 1 [9] = biological target: Cannabinoid receptor 1 (Rattus norvegicus, UniProt P20272); assay: Agonist activity at rat CB1 receptor expressed in CHOK1 cells assessed as inhibition of forskolin-induced cAMP production treated 15 mins before forskolin challenge measured after 1 hr by HTRF assay; assay type: functional, cell-based, CHO-K1; procedure, shortened: as §1
# [10] = biological target: T4, Cannabinoid receptor 2 (Rattus norvegicus) (UniProt Q9QZN9); assay: Agonist activity at rat CB2 receptor expressed in CHOK1 cells assessed as inhibition of forskolin-induced cAMP production treated 15 mins before forskolin challenge measured after 1 hr by HTRF assay relative to control; assay type: functional, cell-based; conditions: CHO-K1; procedure, shortened: as §2
# T4 sequence (whole entry): T3 sequence (Q9QZN9 whole entry)
# Rattus norvegicus [11] = assay: Antiinflammatory activity in rat assessed as inhibition of complete Freund's adjuvant-induced paw withdrawal threshold at 30 mg/kg, sc after 60 mins (reference value: 11%); assay type: functional; conditions: 1 h, route subcutaneous; procedure, shortened: as §3
# Rattus norvegicus [12] = organism: Rattus norvegicus
# [13] = biological target: Cannabinoid receptor 1 (Rattus norvegicus) (UniProt P20272); assay: Agonist activity at rat CB1 receptor expressed in CHOK1 cells assessed as inhibition of forskolin-induced cAMP production treated 15 mins before forskolin challenge measured after 1 hr by HTRF assay relative to control; assay type: functional, cell-based; conditions: CHO-K1; procedure, shortened: as §2
# Rattus norvegicus [14] = assay: Antiinflammatory activity in sc dosed rat assessed as inhibition of complete Freund's adjuvant-induced paw withdrawal threshold after 60 mins; assay type: functional, organism-based; procedure, shortened: as §3
# [15] = Fraction unbound in rat plasma; assay type: ADME, cell-free
# [16] = Distribution coefficient, log P of the compound; assay type: physicochemical; conditions: octanol/water
# Homo sapiens = organism: Homo sapiens; assay: Selectivity ratio of IC50 for human CB1 receptor to IC50 for human CB2 receptor
# [17] = Half life in rat at 2 mg/kg, iv; assay type: ADME, organism-based; design: dose 2 mg/kg, route intravenous; conditions: in vivo
# [18] = Clearance in rat at 2 mg/kg, iv; assay type: ADME, organism-based; design: dose 2 mg/kg, route intravenous; conditions: in vivo
# Rattus norvegicus [19] = organism: Rattus norvegicus; assay: animal or person; conditions: sc, 1 h, read-out: INH
# T2 sequence (P21554 whole entry): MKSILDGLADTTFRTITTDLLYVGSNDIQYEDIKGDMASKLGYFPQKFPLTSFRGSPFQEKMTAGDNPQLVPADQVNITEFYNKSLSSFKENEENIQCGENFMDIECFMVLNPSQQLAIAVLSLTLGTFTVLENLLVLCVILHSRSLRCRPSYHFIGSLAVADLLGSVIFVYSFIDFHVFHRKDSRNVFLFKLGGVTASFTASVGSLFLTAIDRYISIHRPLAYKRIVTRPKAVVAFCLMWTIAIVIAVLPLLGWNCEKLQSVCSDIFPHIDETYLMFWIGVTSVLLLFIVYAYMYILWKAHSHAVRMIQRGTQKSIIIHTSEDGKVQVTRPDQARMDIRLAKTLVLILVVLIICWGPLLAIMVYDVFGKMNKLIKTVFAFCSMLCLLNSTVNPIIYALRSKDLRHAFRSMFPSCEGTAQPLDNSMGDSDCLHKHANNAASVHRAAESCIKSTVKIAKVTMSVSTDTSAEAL
# T1 sequence (P34972 whole entry): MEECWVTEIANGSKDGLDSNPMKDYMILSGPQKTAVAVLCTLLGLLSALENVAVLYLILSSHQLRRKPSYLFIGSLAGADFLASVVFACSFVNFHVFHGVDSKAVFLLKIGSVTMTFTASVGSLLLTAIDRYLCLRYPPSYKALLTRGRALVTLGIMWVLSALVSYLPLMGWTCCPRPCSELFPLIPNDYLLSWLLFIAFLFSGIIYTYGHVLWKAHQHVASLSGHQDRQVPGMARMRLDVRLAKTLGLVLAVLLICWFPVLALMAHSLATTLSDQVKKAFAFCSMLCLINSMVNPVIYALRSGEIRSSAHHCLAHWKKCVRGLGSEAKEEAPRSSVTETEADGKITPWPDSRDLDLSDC
# Chain of Cannabinoid receptor 1 (Rattus norvegicus, UniProt P20272) (P20272 whole entry): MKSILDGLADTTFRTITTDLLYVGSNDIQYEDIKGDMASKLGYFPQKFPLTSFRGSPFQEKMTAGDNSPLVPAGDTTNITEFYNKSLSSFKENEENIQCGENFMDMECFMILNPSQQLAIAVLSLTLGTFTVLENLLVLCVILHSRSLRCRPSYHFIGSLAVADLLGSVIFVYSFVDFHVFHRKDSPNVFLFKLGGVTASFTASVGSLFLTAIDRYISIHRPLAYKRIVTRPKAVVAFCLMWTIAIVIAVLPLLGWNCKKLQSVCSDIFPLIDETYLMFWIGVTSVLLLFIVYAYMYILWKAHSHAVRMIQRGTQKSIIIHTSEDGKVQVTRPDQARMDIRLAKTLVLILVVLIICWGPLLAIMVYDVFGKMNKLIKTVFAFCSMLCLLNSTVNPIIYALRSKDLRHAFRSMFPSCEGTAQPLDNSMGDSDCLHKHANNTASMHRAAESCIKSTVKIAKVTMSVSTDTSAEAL
# Chain of Cannabinoid receptor 1 (Rattus norvegicus) (P20272 whole entry): as above
SMILES,IC50 (Cannabinoid receptor 2 [1]),Emax (Cannabinoid receptor 1 [2]),Emax (Cannabinoid receptor 2 [3]),IC50 (Cannabinoid receptor 1 [4]),other results
O=C(c1ccccc1)N1CC[C@](O)(c2ccccc2)[C@H]2CCCC[C@@H]21,45 nM,14%,99%,> 17000 nM,–
O=C(c1ccc(Cl)cc1)N1CC[C@](O)(c2ccccc2)[C@H]2CCCC[C@@H]21,24 nM,72%,90%,963 nM,–
O=C(c1ccc2ccccc2n1)N1CC[C@](O)(c2ccccc2)[C@H]2CCCC[C@@H]21,41 nM,84%,98%,2020 nM,–
O=C(c1cccc2[nH]ccc12)N1CC[C@](O)(c2ccccc2)[C@H]2CCCC[C@@H]21,22 nM,31%,94%,> 17000 nM,–
CN1CCC(C(=O)N2CC[C@](O)(c3ccccc3)[C@H]3CCCC[C@@H]32)C1 (stereo partly drawn),> 17000 nM,34%,34%,> 17000 nM,–
O=C(c1ccccc1)N1CC[C@](O)(c2ccccc2)[C@H]2CCCC[C@H]21,4.2 nM,76%,100%,4540 nM,–
O=C(c1ccc(Cl)cc1)N1CC[C@](O)(c2ccccc2)[C@H]2CCCC[C@H]21,0.14 nM,79%,90%,312 nM,–
O=C(c1ccc2ccccc2n1)N1CC[C@](O)(c2ccccc2)[C@H]2CCCC[C@H]21,0.82 nM,98%,98%,188 nM,–
O=C(c1cccc2[nH]ccc12)N1CC[C@](O)(c2ccccc2)[C@H]2CCCC[C@H]21,0.62 nM,64%,100%,> 17000 nM,–
O=C(c1cc(-c2ccccc2F)[nH]n1)N1CC[C@](O)(c2ccccc2)[C@H]2CCCC[C@H]21,21 nM,46%,99%,> 17000 nM,–
CN1CCC(C(=O)N2CC[C@](O)(c3ccccc3)[C@H]3CCCC[C@H]32)C1 (stereo partly drawn),5.9 nM,6%,102%,> 17000 nM,–
Cc1ccc(C(=O)N2CC[C@@](O)(c3ccccc3)[C@@H]3CCCC[C@@H]32)cn1 [listing 1 of 2 here],7.3 nM,–,–,5020 nM,inhibition in vivo at 10 mg/kg (Rattus norvegicus [5]): 28.2%; concentration (Plasma): 4.2 µM; inhibition in vivo at 30 mg/kg (Rattus norvegicus [6]): 53.6%; IC50 (Cannabinoid receptor 2 [7]): 6.3 nM; concentration (Brain): 3.2 µM; concentration (Cerebrospinal fluid): 0.223 µM; inhibition in vivo at 100 mg/kg (Rattus norvegicus [8]): 76.4%; IC50 (Cannabinoid receptor 1 [9]): 1890 nM
CN1CCOC[C@H]1C(=O)N1CC[C@@](O)(c2ccccc2)[C@@H]2CCCC[C@@H]21,16 nM,11%,101%,> 17000 nM,concentration (Plasma): 6.6 µM; Emax [10]: 98%; IC50 (Cannabinoid receptor 2 [7]): 81 nM; concentration (Brain): 9.8 µM; inhibition in vivo at 30 mg/kg (Rattus norvegicus [11]): 3.3%; Papp (Rattus norvegicus [12]): 39 ×10⁻⁶ cm/s; concentration (Cerebrospinal fluid): 1.5 µM; Emax [13]: 8%; IC50 (Cannabinoid receptor 1 [9]): > 17000 nM
Cc1ccc(C(=O)N2CC[C@@](O)(c3ccccc3)[C@@H]3CCCC[C@@H]32)cn1 [listing 2 of 2 here],–,78%,103%,–,Emax [10]: 119%; Papp (Rattus norvegicus [12]): 36 ×10⁻⁶ cm/s; Emax [13]: 94%; inhibition (Rattus norvegicus [14]): Dose-dependent effect
CN1CCOCC1C(=O)N1CC[C@@](O)(c2ccccc2)[C@@H]2CCCC[C@@H]21 (mixture of isomers),30 nM,–,100%,> 17000 nM,fraction unbound [15]: 0.34; logP [16]: 2.28
O=C(C1CN(CC(F)(F)F)CCO1)N1CC[C@@](O)(c2ccccc2)[C@@H]2CCCC[C@@H]21 (mixture of isomers),30 nM,96%,99%,4040 nM,–
O=C(c1cnc2ccccc2c1)N1CC[C@@](O)(c2ccccc2)[C@@H]2CCCC[C@@H]21 (racemic),3.38 nM,69%,96%,1530 nM,Ratio IC50 (Homo sapiens): 452
O=C(c1ccc2ncccc2c1)N1CC[C@@](O)(c2ccccc2)[C@@H]2CCCC[C@@H]21 (racemic),0.53 nM,95%,87%,261 nM,Ratio IC50 (Homo sapiens): 492
O=C(c1ccc2cnccc2n1)N1CC[C@@](O)(c2ccccc2)[C@@H]2CCCC[C@@H]21 (racemic),5.5 nM,69%,99%,3440 nM,Ratio IC50 (Homo sapiens): 626
O=C(c1ccc2[nH]ccc2c1)N1CC[C@@](O)(c2ccccc2)[C@@H]2CCCC[C@@H]21 (racemic),1.4 nM,91%,104%,1000 nM,Ratio IC50 (Homo sapiens): 716
O=C(c1cccc2[nH]cnc12)N1CC[C@@](O)(c2ccccc2)[C@@H]2CCCC[C@@H]21 (racemic),35 nM,53%,101%,> 17000 nM,Ratio IC50 (Homo sapiens): > 486
O=C(c1cccc2[nH]ncc12)N1CC[C@@](O)(c2ccccc2)[C@@H]2CCCC[C@@H]21 (racemic),4 nM,15%,102%,> 17000 nM,Ratio IC50 (Homo sapiens): > 4000; fraction unbound [15]: 0.048; half-life [17]: 25.8 min; clearance [18]: 70 mL/min/kg
Cc1ccc(C(=O)N2CC[C@@](O)(c3ccccc3)[C@@H]3CCCC[C@@H]32)cn1 (racemic),14 nM,–,–,> 17000 nM,fraction unbound [15]: 0.15; logP [16]: 2.26
O=C(c1cnco1)N1CC[C@@](O)(c2ccccc2)[C@@H]2CCCC[C@@H]21 (racemic),156 nM,50%,98%,3440 nM,–
"O=C(c1csc(-c2ccncc2)n1)N1CCC(O)(c2ccccc2)[C@@H]2CCCC[C@@H]21 (single isomer, unassigned; form 3)",–,51%,97%,–,–
"O=C(c1csc(-c2ccncc2)n1)N1CCC(O)(c2ccccc2)[C@@H]2CCCC[C@@H]21 (single isomer, unassigned; form 4)",–,46%,19%,–,–
COc1ccc2cc([C@H](C)C(=O)O)ccc2c1 [NAPROXEN],–,–,–,–,inhibition in vivo at 20 mg/kg (Rattus norvegicus [19]): 23.9%
